Rows were chosen to be rich in hits. Some 1.9% of all compounds tested hit in one or more screens of this group.
Jurkat NFkB inh = lowers PMA/ionomycin-induced NF-kB signal in Jurkat cells; PMA/ionomycin-induced NF-kB luciferase reporter, luminescence; inhibition, % at 4 µM; 0.53% of 330,000 active; AID 435003; in the data active = inhibition above about 50%
H9c2 TAG inh = inhibitors of triacylglycerol accumulation; H9c2 cells, Nile Red lipid (TAG) fluorescence; cells loaded with 200 µM oleic acid; inhibition, % at 12.5 µM; 0.66% of 230,000 active; AID 651582;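 active = pattern-corrected inhibition of lipid staining of at least 50% with the nuclear-stain viability signal not falling by more than 50%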;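 also: 0% = DMSO wells and 100% = triacsin C control wells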
Lipid droplet = modulators of hepatic lipid droplet formation. inhibition, % at 6.5 µM. 0.4% of 240,000 active. AML12 mouse hepatocytes, oleate lipid droplets, BODIPY imaging. AID 1656;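 active = lipid droplet intensity inhibited by at least 50%, with more than 500 cells counted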
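Test system: AML12 hepatocytes (mouse); reagent: oleate loading, 100 µM; dosing: one dose, 6.5 µM compound; incubation: overnight exposure; signal: fluorescence imaging, 20x objective, two fields per well; read-out basis: % inhibition of corrected integrated BODIPY droplet signal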
aSyn 5UTR inh = 5' untranslated region of α-synuclein, MLPCN primary screen; alpha-synuclein 5'UTR reporter, inhibitor activity; inhibition, % (tested at 7.5 µM); 0.82% of 300,000 active; AID 1813; in the data active = inhibition above about 60%;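 also: H4 neuroglioblastoma cells stably carrying SNCA 5'UTR luciferase fusion; 0% = DMSO wells and 100% = positive control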
APP 5UTR inh = APP translation inhibition; 0.82% of 190,000 active; AID 1285; inhibition, % at 2 µM; SH-SY5Y APP 5'UTR-luciferase reporter, luminescence;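 active = inhibition above a set limit, derived from the sample mean plus 3 SD, cut at about 45% in these data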
697 NFkB inh = inhibitors of the PMA/ionomycin-induced NF-kB reporter in 697 B cells; 697 B-cell NF-kB luciferase reporter, 16 h; inhibition, % at 4 µM; 0.33% of 330,000 active; in the data active = inhibition above about 35%
The depositor's hits bear a star; . = not tested or not shown.

SMILES	Jurkat NFkB inh	H9c2 TAG inh	Lipid droplet	aSyn 5UTR inh	APP 5UTR inh	697 NFkB inh
CC(=O)c1cccc(NC(=O)CSc2ccc(-c3ccccn3)nn2)c1	23.3	13.9	-10.3	68.8*	.	-10.9
CN(C)c1ccc(N=Nc2ccc(C(=O)O)cc2)cc1	26.1	.	16.9	64.0*	.	-136.3
Cc1ccc2nc(NC(=O)CSCC(=O)OCC(=O)c3ccccc3)sc2c1	.	.	28.3	61.7*	21.4	.
Cc1ccc(NC(=O)Cc2nn(C)c(=O)c3ccccc23)cc1F	47.6	-119.1	.	7.8	8.1	20.4
CCOc1ccccc1NC(=O)C1CCCN(S(=O)(=O)c2c(C)[nH]c(=O)[nH]c2=O)C1 (stereo unspecified)	13.6	-10.1	-3.0	-10.6	45.4*	18.7
CC(C)C[C@@H](CN)NC(=O)c1nc[nH]c1C(=O)N[C@@H](C)C(=O)CNC[C@H](C)NC(=O)c1nc[nH]c1C(=O)N[C@@H](C)C(=O)O	.	0.1	.	.	.	.
CCn1cc(/C=C(\NC(=O)c2ccccc2F)C(=O)NCCCn2ccnc2)c2ccccc21	9.5	.	3.3	5.5	.	-0.6
c1ccc(C2Nc3ccccc3-c3nc4ccccc4n32)cc1 (stereo unspecified)	-8.2	25.3	4.1	-40.8	-0.1	-48.1
COc1ccc(C(=O)Nc2cccc3cccnc23)cc1OC	-7.7	.	-13.0	-71.6	-13.1	19.9
COc1cc(OC)cc(-c2cc3nc(C)c(CCC(=O)NC(C)CCc4ccco4)c(C)n3n2)c1 (stereo unspecified)	6.8	17.1	13.3	48.0	4.3	21.7
COc1cc(/C=C(\C#N)c2[nH]nc(N)c2C#N)cc(OC)c1O	-3.1	9.4	0.6	21.2	49.0*	20.9
CC(C)(C)C(=O)Nc1ccc(Sc2ccc([N+](=O)[O-])cc2)cc1	20.1	.	-7.1	13.2	-1.4	-14.1
COc1ccc(-n2nc3c(N4CCC(C(=O)NCc5cccc(C)c5)CC4)nnc(C)c3c2C)cc1	19.0	.	-14.3	69.7*	.	-37.6
O=C(O)Cc1c(C(=O)O)nnn1-c1ccc(Cl)cc1Cl	-7.6	14.4	7.9	7.0	50.5*	-14.4
COc1ccc(OC)c(Nc2c3c(nc4ccccc24)CCC3)c1	27.1	.	-273.6	105.8*	.	-37.8
O=C(C#Cc1ccccc1)c1ccccc1	.	63.9*	.	.	.	.
COc1ccc(C(=O)Nn2c(SCc3cccc([N+](=O)[O-])c3)nc3ccccc3c2=O)cc1	-88.8	.	27.6	66.2*	-94.2	-110.7
O=C(CSc1nccc(=O)[nH]1)Nc1cc(C(F)(F)F)ccc1N1CCOCC1	-16.1	.	0.8	4.1	.	-15.3
COc1ccc(C([O-])=Nc2ccc[n+](-c3nc4ccccc4nc3NS(=O)(=O)c3ccccc3)c2)cc1	-10.3	.	1.9	83.7*	.	34.7
CN(C)C=Nc1ccc([N+](=O)[O-])c2ccccc12	.	-1.5	.	.	.	.
COc1ccc(-c2cc3c(nn2)-c2ccccc2C3=O)cc1	18.5	-3.5	.	98.4*	-45.2	-86.1
Cc1ccc(-n2c(O)c(/C=C3/C(c4ccccc4)=Nc4ccccc43)c(=O)[nH]c2=O)cc1	43.3	31.9	2.6	-3.5	76.1*	-123.7
O=C(O)C(=Cc1ccc([N+](=O)[O-])cc1)c1cccc(Cl)c1	.	-11.1	.	.	.	.
CC(=O)N1CCN(CC(=O)Nc2cc(S(=O)(=O)N3CCCCC3)ccc2C)CC1	-11.5	-12.8	.	.	.	-2.9
CC(=O)Nc1ccc(CNc2ncnc3ccc(-c4c(C)noc4C)cc23)cc1	-21.1	61.8*	.	.	.	-78.5
SMILES	Jurkat NFkB inh	H9c2 TAG inh	Lipid droplet	aSyn 5UTR inh	APP 5UTR inh	697 NFkB inh
Cc1ccc(C(=O)Nc2nnc(SCC(=O)N3CCCc4ccccc43)s2)cc1	-10.7	-2.0	1.1	74.5*	-58.8	-76.6
Cc1ccc(S(=O)(=O)NCc2ccc(N3CCN(C(=O)OC(C)(C)C)CC3)cc2)cc1	18.9	-16.6	-14.1	9.9	.	-17.7
CN(C)CCCNC(=S)NCC(c1ccc(Cl)cc1Cl)c1c[nH]c2ccccc12 (stereo unspecified)	-8.8	.	-14.8	110.6*	.	15.9
CCCSc1ccc2nc(-c3ccccc3)cn2c1	-47.1	.	16.2	110.9*	-97.7	-171.9
CC1=C/C(=N\OS(=O)(=O)c2ccccc2)C(C(C)C)=CC1=O	.	.	-30.9	.	95.7*	.
CN1C(=O)C(O)(CC(=O)c2ccccn2)c2cc(Br)ccc21 (stereo unspecified)	10.7	52.9*	2.4	-1.0	-1.8	14.5
O=C(c1ccccc1)N1CCSc2sccc2C1=O	.	-3.0	-7.4	96.8*	28.1	.
CCCCOc1ccc(-c2cnc3ccccc3n2)cc1	-112.9	.	6.7	101.3*	.	-234.2
Cc1cccc(NC(=S)N/N=C/c2c[nH]c3ccccc23)c1	36.2	.	-11.6	-64.9	86.5*	-81.7
COc1ccc(C(=O)NCC(c2ccco2)N2CCOCC2)cc1 (stereo unspecified)	.	14.0	.	.	.	.
CC(C)(C=O)C1=CC(=O)c2ccccc2C1=O	.	.	11.6	.	80.5*	.
CSc1ccc(/C=C2\CCn3c2nc2cc(C(=O)O)ccc2c3=O)cc1	-2.3	.	-3.3	-0.7	.	-1.4
COc1ccc(N2CCN(C(=O)CCCOc3cc(=O)n(C)c4ccccc34)CC2)cc1	5.1	.	.	-4.5	2.2	26.6
Cc1ccccc1CN1C[C@H]2CON(C)[C@H]2C[C@H]1c1cccc(Br)c1	.	-12.7	.	.	.	.
OC(c1ccc(Cl)cc1)c1ncc(-c2cccc(C(F)(F)F)c2)[nH]1 (stereo unspecified)	.	-46.3	.	.	.	.
CCN(c1ccc(OC)cc1)S(=O)(=O)c1ccc(-c2cc(C)no2)s1	31.0	.	2.0	-47.0	.	-8.4
O=C(O)CCC(=O)Nc1nnc(C(F)(F)F)s1	-0.4	2.4	.	.	0.5	-11.4
COc1cccc(OCCCCCCN2CCOCC2)c1	-10.6	-18.3	-2.6	-0.9	50.0*	-8.4
Cc1ccc(Nc2c(-c3ccccn3)nc3ccc(C)cn23)cc1	-4.5	28.5	-1.8	35.6	60.0*	-14.7
Cc1nc(SCC(=O)Nc2cccc(Cl)c2)n[nH]1	9.6	.	1.2	-6.4	-3.6	6.9
Cn1c(=O)c2c(Nc3ccc(F)cc3)cc(=O)n(-c3ccccc3)c2n(C)c1=O	12.9	0.2	18.4	30.9	.	-2.0
O=C(NCC1CCOCC1)C1CCC(=O)N(Cc2cccc(C(F)(F)F)c2)C1 (stereo unspecified)	-7.2	.	0.7	-15.7	.	-8.9
CC(=O)c1cccc(NC(=O)C(OC(=O)/C=C/c2ccc3c(c2)OCO3)c2ccccc2)c1 (stereo unspecified)	-31.6	.	-49.8	-24.5	-12.7	-7.7
CCC(C)n1ncn(-c2ccc(N3CCN(c4ccc(O)cc4)CC3)cc2)c1=O (stereo unspecified)	4.4	.	4.1	73.2*	0.3	4.7
CCCCN(C(=O)C1CCCC1)c1c(N)n(CC(C)C)c(=O)[nH]c1=O	-0.6	2.3	.	.	.	9.3
N#C/C(=C\c1cn(Cc2ccccc2)c2ccccc12)C(=O)NCc1ccco1	-3.7	.	-18.8	67.8*	2.1	-4.2
CCn1c(SCC(=O)Nc2cc(Cl)ccc2OC)nnc1C1CC1	-10.9	.	-4.2	17.8	.	1.5
CS(=O)(=O)c1ncc(Cl)c(C(=O)Nc2ccc3ccccc3c2)n1	.	78.1	7.7	19.6	96.2*	.

Screening results: PubChem, several laboratories
